How the values were obtained:
[1] = molecular target: T1, Estrogen receptor (Homo sapiens) (UniProt P03372); assay: Relative binding affinity for human estrogen receptor alpha
T1 sequence (whole entry): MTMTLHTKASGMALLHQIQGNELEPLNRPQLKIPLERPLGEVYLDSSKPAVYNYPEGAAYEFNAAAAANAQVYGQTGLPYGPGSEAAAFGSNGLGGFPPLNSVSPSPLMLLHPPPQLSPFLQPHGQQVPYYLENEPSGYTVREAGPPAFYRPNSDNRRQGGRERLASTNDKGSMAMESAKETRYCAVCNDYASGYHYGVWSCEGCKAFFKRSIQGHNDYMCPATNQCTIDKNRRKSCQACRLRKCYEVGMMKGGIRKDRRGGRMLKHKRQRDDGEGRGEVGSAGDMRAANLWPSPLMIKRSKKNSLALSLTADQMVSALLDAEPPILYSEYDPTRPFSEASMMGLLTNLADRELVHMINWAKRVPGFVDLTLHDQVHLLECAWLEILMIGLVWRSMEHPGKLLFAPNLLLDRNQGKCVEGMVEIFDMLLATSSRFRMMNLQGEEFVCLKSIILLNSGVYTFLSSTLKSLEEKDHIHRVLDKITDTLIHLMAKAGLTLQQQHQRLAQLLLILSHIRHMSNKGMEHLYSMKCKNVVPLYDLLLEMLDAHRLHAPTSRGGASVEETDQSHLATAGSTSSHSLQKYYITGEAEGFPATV

[2] = molecular target: Estrogen receptor beta (Homo sapiens) (UniProt Q92731); assay: Transcriptional efficacy against human estrogen receptor beta at 10e-6 M; type: functional
Summary of the method: (§1)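 HEC-1 cells were grown in phenol-red MEM with 5% calf serum and 5% fetal calf serum, then plated in phenol-red-free improved MEM with 5% charcoal dextran-treated calf serum. They were lipofectin-transfected for 5 h at 37 °C with ERβ expression vector, 2ERE-pS2-Luc and pCMV β-galactosidase. Ligand was then added for 24 h.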

[3] = molecular target: Estrogen receptor beta (Homo sapiens) (UniProt Q92731); assay: Transcriptional efficacy against human estrogen receptor beta at 10e-8 M; type: functional; summary of the method: as §1

Estrogen receptor beta (Homo sapiens), sequence (Q92731 whole entry): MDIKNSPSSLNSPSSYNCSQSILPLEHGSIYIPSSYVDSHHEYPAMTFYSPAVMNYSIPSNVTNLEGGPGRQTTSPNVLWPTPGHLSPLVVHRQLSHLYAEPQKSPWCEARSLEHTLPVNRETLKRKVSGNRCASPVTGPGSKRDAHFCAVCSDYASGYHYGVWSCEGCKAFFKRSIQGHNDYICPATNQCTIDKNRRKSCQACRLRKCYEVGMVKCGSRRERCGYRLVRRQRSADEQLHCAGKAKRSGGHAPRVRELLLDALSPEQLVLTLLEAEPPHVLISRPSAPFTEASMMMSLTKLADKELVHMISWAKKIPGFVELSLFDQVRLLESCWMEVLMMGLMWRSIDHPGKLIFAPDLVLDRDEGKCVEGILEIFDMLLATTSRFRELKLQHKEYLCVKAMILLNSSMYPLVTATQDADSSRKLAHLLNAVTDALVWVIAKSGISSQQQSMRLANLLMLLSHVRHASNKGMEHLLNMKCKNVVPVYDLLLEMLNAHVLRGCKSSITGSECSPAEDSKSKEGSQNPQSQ

Row | Structure (SMILES) | Relative binding affinity [1] | Efficacy [2] | Efficacy [3]
1 | Oc1ccc(-n2nc3c(Cl)c(O)ccc3c2Cl)cc1 | 0.07 | – | –
2 | Oc1ccc2nn(-c3ccccc3)c(Cl)c2c1 | 0.014 | – | –
3 | Oc1ccc(-n2cc3cc(O)ccc3n2)cc1 | 0.049 | 90% | 47%
4 | Oc1ccc(-n2nc3ccc(O)cc3c2C(F)(F)F)cc1 | 3.9 | 74% | 78%
5 | Oc1ccc(-n2cc3ccc(O)c(Br)c3n2)cc1 | 0.02 | 29% | 1.4%
6 | Oc1ccc(-n2nc3ccc(O)cc3c2-c2ccccc2)cc1 | 0.04 | 28% | 11%
7 | Oc1ccc(-n2nc3ccccc3c2Cl)cc1 | 0.03 | – | –
8 | Oc1ccc(-n2nc3cc(O)ccc3c2Cl)cc1 | 0.08 | – | –
9 | Oc1ccc(-n2cc3ccc(O)cc3n2)cc1 | 0.008 | 75% | 1.7%
10 | Oc1ccc2nn(-c3ccc(O)c(Cl)c3)c(Cl)c2c1 | 0.023 | – | –
11 | Oc1ccc(-n2cc3ccccc3n2)cc1 | 0.02 | – | –
12 | Oc1ccc2nn(-c3ccc(O)c(Cl)c3)cc2c1 | 0.07 | – | –
13 | Oc1ccc2nn(-c3ccccc3)cc2c1 | < 0.004 | – | –

Other lines, results leading:

Row | Relative binding affinity [1] | Efficacy [2] | Efficacy [3] | Structure (SMILES)
14 | 0.14 | – | – | CC(C)c1c2cc(O)ccc2nn1-c1ccc(O)cc1
15 | 0.18 | 67% | 66% | Oc1ccc(-n2nc3ccc(O)cc3c2Br)cc1
16 | 0.17 | 58% | 85% | Oc1ccc(-n2nc3ccc(O)cc3c2I)cc1
17 | 0.3 | 89% | 88% | Oc1ccc(-n2nc3ccc(O)cc3c2Cl)cc1
18 | 0.08 | 100% | 63% | CCc1c2cc(O)ccc2nn1-c1ccc(O)cc1
19 | 1.4 | 56% | 82% | N#Cc1c2cc(O)ccc2nn1-c1ccc(O)cc1
20 | 0.03 | 87% | 57% | Cc1c2cc(O)ccc2nn1-c1ccc(O)cc1
21 | 0.06 | – | – | C=CCc1c2cc(O)ccc2nn1-c1ccc(O)cc1
22 | 0.04 | – | – | CCCc1c2cc(O)ccc2nn1-c1ccc(O)cc1
